According to PubChem BioAssay AID602315 (Southern Research Specialized Biocontainment Screening …, 2012):
Results filed as inconclusive are left out. Calls of active or inactive are those of the source.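 How the source made its calls: active means inhibition of 30% or more at any tested concentration; inactive means the rest, inconclusive results apart.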

The compounds below were run against M1-family alanyl aminopeptidase (Plasmodium falciparum 3D7) (assay: PfM1AAP aminopeptidase inhibitors, dose response, counter-screen for PfM17LAP inhibitor project, biochemical, QFRET, set 3 (AID 602315)). Conditions: recombinant PfM1AAP, H-Leu-NHMec fluorogenic cleavage.
How it was run: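 system = recombinant PfM1AAP enzyme | input = PfM1AAP enzyme at 5 µg/mL final | medium = 50 mM Tris-HCl buffer pH 7.5, 2 mM CoCl2, 2% DMSO | compound = 10 doses, 100–0.2 µM, 1:2 steps | schedule = 90 min reaction, room temperature | signal = fluorescence, ex 370/em 460 nm | benchmarks = enzyme-free wells as background reference | repeats = triplicate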

**Q.** Which IC50 does the source give for `CCCOc1ccc(CC(=O)NO)cc1` here?
**A.** The IC50 was 16.7 µM.

**Q.** For `CCCCOc1cccc(CC(=O)NO)c1`, which IC50 is on record?
**A.** The IC50 was 26 µM.

**Q.** For `CCCCOc1ccc(C(C)C(=O)NO)cc1` (stereo not drawn), which IC50 is on record?
**A.** Its IC50 is 28.2 µM.

**Q.** `CCC(C)Oc1ccc(CC(=O)NO)cc1` (stereo not drawn) was tested. Which IC50 did it give?
**A.** The IC50 was 20.2 µM.

Same assay, conditions: recombinant PfM1AAP, H-Leu-NHMec fluorogenic cleavage; at 100 µM (top of the series)

**Q.** How did the inhibition turn out when `CN(C)CCOc1ccc(CC(=O)O)cc1` was run?
**A.** Its inhibition is “inactive”.

**Q.** How did the inhibition turn out when `O=C(NO)c1ccc2ccccc2c1` was run?
**A.** The inhibition was “inactive”.

**Q.** How did the inhibition turn out when `CCCCOc1ccc(C(C)C(=O)O)cc1` (stereo not drawn) was run?
**A.** The inhibition was “inactive”.

**Q.** With `CCCCOc1ccc(C(C)C(=O)OC)cc1` (stereo not drawn) as the compound, how does the inhibition read?
**A.** The inhibition was “inactive”.

**Q.** For `CCCCOc1cccc(CC(=O)OC)c1`, which inhibition is on record?
**A.** The inhibition was “inactive”.

**Q.** For `CCCCOc1ccc(CN(O)C(C)=O)cc1`, which inhibition is on record?
**A.** Its inhibition is “inactive”.

**Q.** Which inhibition does the source give for `CCCCOc1ccc(C(C)(C)C(=O)O)cc1` here?
**A.** The inhibition was “inactive”.

**Q.** Which inhibition does the source give for `CCCCOc1ccc(CN(O)C(=O)c2ccccc2)cc1` here?
**A.** Its inhibition is “inactive”.

**Q.** With `CCCCOc1ccc(C(C)(C)C(=O)NO)cc1` as the compound, how does the inhibition read?
**A.** Its inhibition is “inactive”.
